Source: ChEMBL document CHEMBL4145661, “H2O2/Peroxynitrite-Activated Hydroxamic Acid HDAC Inhibitor Prodrugs Show Antileukemic Activities against AML Cells” (ACS Med Chem Lett, 2018)
Values belong to the compound of their own block, whether it stands above or below them. Active and inactive are the calls of the source. The rule behind the calls is not given here.

Key:
[1] = molecular target: T1, Histone deacetylase (Homo sapiens) (UniProt Q13547+O15379+Q9UBN7+Q92769+Q9UQL6+Q8WUI4+Q9BY41+Q96DB2+P56524+Q9UKV0+Q969S8); settings: at 1 µM
MV4-11 [2] = experiment: Cytotoxicity against human MV4-11 cells assessed as reduction in cell viability at 0.25 to 1 uM cotreated with 4-CPA measured after 72 hrs by MTT assay; type: functional, cell-based
MV4-11 [3] = experiment: Cytotoxicity against human MV4-11 cells assessed as reduction in cell viability after 72 hrs by MTT assay; settings: MV4-11, 72 h
[4] = molecular target: T1, Histone deacetylase (Homo sapiens); experiment: Inhibition of HDAC in human PBMC assessed as increase in acetylation of histone H4 at 5 to 10 uM after 6 hrs by Western blot analysis; type: cell-based
Procedure, shortened: (§1)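 Peripheral blood mononuclear cells from one healthy donor, treated at 5 and 10 μM and compared against vehicle control. Acetyl-histone H4 and acetyl-α-tubulin assessed by Western blot.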

[5] = molecular target: T1, Histone deacetylase (Homo sapiens); experiment: Inhibition of HDAC in human PBMC assessed as increase in acetylation of alpha-tubulin at 5 to 10 uM after 6 hrs by Western blot analysis; type: cell-based
Procedure, shortened: as §1

PBMC = experiment: Cytotoxicity against human PBMC assessed as reduction in cell viability after 72 hrs by MTT assay; type: functional, cell-based
Procedure, shortened: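 Peripheral blood mononuclear cells from two healthy donors, viability measured by MTT assay.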

MV4-11 [6] = experiment: Potentiation of cytarabine-induced cytotoxicity against human MV4-11 cells assessed as reduction in cell viability at 0.5 uM after 72 hrs by MTT assay; type: functional, cell-based
Procedure, shortened: (§2)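 MV4-11 cells given prodrug (2.5 or 0.5 μM) with cytarabine for 72 h. Viability by MTT; mean ± SD, n = 6.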

U-937 [7] = experiment: Cytotoxicity against human U937 cells assessed as reduction in cell viability after 72 hrs by MTT assay; settings: U-937, 72 h
MV4-11 [8] = experiment: Potentiation of cytarabine-induced cytotoxicity against human MV4-11 cells assessed as increase in cleaved PARP level at 0.5 uM after 24 hrs by Western blot analysis; type: functional, cell-based
Procedure, shortened: (§3)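 MV4-11 cells exposed 24 h to prodrug (2.5 or 0.5 μM) and/or cytarabine (0.5 μM). Cleaved caspase-3 and cleaved PARP-1 detected by Western blot.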

[9] = molecular target: T1, Histone deacetylase (Homo sapiens); experiment: Inhibition of HDAC in human MV4-11 cells assessed as increase in acetylation of alpha-tubulin after 6 hrs by Western blot analysis; type: cell-based
Procedure, shortened: (§4)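 Western blot of MV4-11 cells after 6 h exposure at the indicated concentrations, probing acetyl-histone H4 and acetyl-α-tubulin. Densitometry normalized to GAPDH, fold change relative to SAHA treatment. Blot representative of three experiments.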

[10] = molecular target: T1, Histone deacetylase (Homo sapiens); experiment: Inhibition of HDAC in human U937 cells assessed as increase in acetylation of histone H4 after 6 hrs by Western blot analysis; type: cell-based
[11] = molecular target: T1, Histone deacetylase (Homo sapiens); experiment: Inhibition of HDAC in human U937 cells assessed as increase in acetylation of alpha-tubulin after 6 hrs by Western blot analysis; type: cell-based
[12] = molecular target: T1, Histone deacetylase (Homo sapiens); experiment: Inhibition of HDAC in human MV4-11 cells assessed as increase in acetylation of histone H4 after 6 hrs by Western blot analysis; type: cell-based
Procedure, shortened: as §4

MV4-11 [13] = experiment: Potentiation of cytarabine-induced cytotoxicity against human MV4-11 cells assessed as increase in cleaved caspase 3 level at 0.5 uM after 24 hrs by Western blot analysis; type: functional, cell-based
Procedure, shortened: as §3

U-937 [14] = experiment: Cytotoxicity against human U937 cells assessed as reduction in cell viability at 0.25 to 2.5 uM after 72 hrs by MTT assay; type: functional, cell-based
MV4-11 [15] = experiment: Cytotoxicity against human MV4-11 cells assessed as reduction in cell viability at 2.5 uM pretreated with GSH for 2 hrs followed by compound addition measured after 72 hrs by MTT assay; type: functional, cell-based
MV4-11 [16] = experiment: Cytotoxicity against human MV4-11 cells assessed as reduction in cell viability at 2.5 uM pretreated with BSO for 2 hrs followed by compound addition measured after 72 hrs by MTT assay; type: functional, cell-based
MV4-11 [17] = experiment: Cytotoxicity against human MV4-11 cells assessed as reduction in cell viability at 2.5 uM pretreated with LPS for 2 hrs followed by compound addition measured after 72 hrs by MTT assay; type: functional, cell-based
MV4-11 [18] = experiment: Potentiation of cytarabine-induced cytotoxicity against human MV4-11 cells assessed as increase in cleaved caspase 3 level at 2.5 uM after 24 hrs by Western blot analysis; type: functional, cell-based
Procedure, shortened: as §3

MV4-11 [19] = experiment: Cytotoxicity against human MV4-11 cells assessed as reduction in cell viability at 2.5 uM pretreated with SOD for 2 hrs followed by compound addition measured after 72 hrs by MTT assay; type: functional, cell-based
MV4-11 [20] = experiment: Cytotoxicity against human MV4-11 cells assessed as reduction in cell viability at 2.5 uM pretreated with GSHEE for 2 hrs followed by compound addition measured after 72 hrs by MTT assay; type: functional, cell-based
MV4-11 [21] = experiment: Potentiation of cytarabine-induced cytotoxicity against human MV4-11 cells assessed as increase in cleaved PARP level at 2.5 uM after 24 hrs by Western blot analysis; type: functional, cell-based
Procedure, shortened: as §3

MV4-11 [22] = experiment: Potentiation of cytarabine-induced cytotoxicity against human MV4-11 cells assessed as reduction in cell viability at 2.5 uM after 72 hrs by MTT assay; type: functional, cell-based
Procedure, shortened: as §2

[23] = Chemical stability of the compound in PBS at 100 uM at pH 7.4 after 72 hrs at 37 degC in presence of GSH by HPLC method; type: physicochemical; settings: buffer, pH 7.4, 72 h
MV4-11 [24] = experiment: Cytotoxicity against human MV4-11 cells assessed as reduction in cell viability at 2.5 uM pretreated with catalase for 2 hrs followed by compound addition measured after 72 hrs by MTT assay; type: functional, cell-based
MV4-11 [25] = experiment: Cytotoxicity against human MV4-11 cells assessed as reduction in cell viability at 0.05 to 0.5 uM cotreated with up to 500 nM of 4-CPA measured after 72 hrs by MTT assay; type: functional, cell-based
MV4-11 [26] = experiment: Cytotoxicity against human MV4-11 cells assessed as reduction in cell viability up to 10 uM after 72 hrs by MTT assay; type: functional, cell-based

inhibition [1]: 32%
Compound: COc1cc(/C=C/C(=O)N2CCC=CC2=O)cc(OC)c1OCCCCCCC(=O)NO
Activity (MV4-11 [2]): Active

Compound: CC(=O)Oc1ccc(CCl)cc1
IC50 (MV4-11 [3]): 1.13 µM

inhibition [4]: inactive
inhibition [5]: inactive
inhibition [9]: Dose-dependent effect
inhibition [10]: Dose-dependent effect
inhibition [11]: Dose-dependent effect
inhibition [12]: Dose-dependent effect
Compound: COc1cc(/C=C/C(=O)N2CCC=CC2=O)cc(OC)c1OCCCCCCC(=O)NOCc1ccc(B(O)O)cc1
IC50 (MV4-11 [3]): 0.7 µM
IC50 (PBMC): 7.6 to 10 µM
Activity (MV4-11 [6]): Active
IC50 (U-937 [7]): 1.61 µM
Activity (MV4-11 [8]): Active
Activity (MV4-11 [13]): Active

Compound: COC(=O)CCCCCCOc1c(OC)cc(/C=C/C(=O)N2CCC=CC2=O)cc1OC
Activity (U-937 [14]): inactive

inhibition [4]: inactive
inhibition [5]: inactive
inhibition [9]: Dose-dependent effect
inhibition [10]: Dose-dependent effect
inhibition [11]: Dose-dependent effect
inhibition [12]: Dose-dependent effect
Stability [23]: Stable
Compound: O=C(CCCCCCC(=O)Nc1ccccc1)NOCc1ccc(B(O)O)cc1
Activity (MV4-11 [15]): inactive
IC50 (MV4-11 [3]): 3.07 µM
Activity (MV4-11 [16]): Active
Activity (MV4-11 [17]): Active
Activity (MV4-11 [18]): Active
IC50 (PBMC): > 10 µM
Activity (MV4-11 [19]): Active
Activity (MV4-11 [20]): inactive
IC50 (U-937 [7]): 6.13 µM
Activity (MV4-11 [21]): Active
Activity (MV4-11 [22]): Active
Activity (MV4-11 [24]): inactive

Compound: O=C(CCCCCCC(=O)Nc1ccccc1)NO
Activity (MV4-11 [25]): inactive
Activity (PBMC): Active

Compound: O=C(CCCCCCC(=O)Nc1ccccc1)NCCc1ccc(B(O)O)cc1
Activity (MV4-11 [26]): inactive
